Screens from PubChem.
Hits are enriched below; roughly 2.2% of the tested compounds scored in any of these assays.
PPC-1+TRAIL kill = compounds killing PPC-1 cancer cells with TRAIL present, primary screen, TRAIL potentiator project, ATPLite luminescence, uHTS | PPC-1 cells + TRAIL, ATPLite viability luminescence | cell killing (% activity), % at 4 µM or 5 µM | 0.41% of 220,000 active;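 active = cell killing above 50% in the first pass at 4 µM, then a duplicate retest at 5 µM averaging 50% or more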
NF-kB expr up = activators of NF-kB expression in neurons, primary screen, cell-based, HTS | human neuronal cells, NF-kB reporter expression; hits give high values | fold change at 12.5 µM | 1.6% of 190,000 active | AID 1239, 2008; in the data active = fold change above about 3.3
FLuc act counter = FLuc activators, initial screening, artefact control for FLuc-dependent activation tests, biochemical, ATPlite luminescence | Luciferin 4-monooxygenase (Photinus pyralis), P08659 | ATPlite luciferase biochemical, 10 min; 0 = ATP-free wells, 1 = DMSO control | activation factor at 10 µM | 200,000 tested, under 10 active | AID 1027, 2008;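 active = luciferase activation factor, scaled between plate controls, of at least 2 with compound at 10 µM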
Target sequence (P08659 whole entry, looked up): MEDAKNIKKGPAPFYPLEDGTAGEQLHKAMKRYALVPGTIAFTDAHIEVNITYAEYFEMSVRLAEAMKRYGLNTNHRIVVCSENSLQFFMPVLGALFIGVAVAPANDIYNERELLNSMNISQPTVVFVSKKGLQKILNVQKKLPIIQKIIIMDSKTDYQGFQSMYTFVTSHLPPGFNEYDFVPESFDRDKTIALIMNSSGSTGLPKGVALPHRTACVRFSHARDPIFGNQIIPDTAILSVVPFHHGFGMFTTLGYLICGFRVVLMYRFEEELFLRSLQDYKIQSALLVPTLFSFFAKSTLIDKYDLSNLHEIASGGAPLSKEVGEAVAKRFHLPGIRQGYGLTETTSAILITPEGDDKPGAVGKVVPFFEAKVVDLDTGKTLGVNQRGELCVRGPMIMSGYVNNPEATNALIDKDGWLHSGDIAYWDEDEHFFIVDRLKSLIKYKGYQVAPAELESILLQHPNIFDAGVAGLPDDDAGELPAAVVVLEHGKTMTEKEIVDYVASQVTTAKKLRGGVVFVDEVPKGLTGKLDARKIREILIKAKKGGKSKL
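Assay system: Luciferase/luciferin detection reagent, cell-free biochemical luciferase assay / Read-out: luciferase activation / Benchmarks: No-ATP low control, compound-free enzyme-plus-ATP high control / Medium: PBS buffer for ATP / Detection: luminescence measurement of luciferase light output / Schedule: 10 min at ambient temperature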
APP 5'UTR act = activators of APP 5'UTR luciferase reporter, primary screen, SH-SY5Y cells. SH-SY5Y APP 5'UTR luciferase reporter, luminescence; zero percent = DMSO vehicle wells. 1% of 190,000 active. activation, % at 2 µM;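 active = activation above a set limit, based on mean plus 3 SD of controls, cut at about 140% in these data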
C8 TRAIL sens = viability loss with TRAIL in NB7+C8 cells, primary screen, TRAIL sensitizer project, cell-based, ATPlite luminescence; 1% of 360,000 active; inhibition (viability loss, TRAIL sensitization), % at 10 µM; AID 624354, 2012;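 active = compounds causing at least 50% loss of cell viability in the single-dose screen, relative to plate controls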
FLuc inh counter = firefly luciferase enzyme inhibitors, primary screen, artefact control for luciferase-based inhibitor screens, biochemical, luminescence, ATPLite. Luciferin 4-monooxygenase (Photinus pyralis), P08659. 10 min. inhibition, % at 10 µM. 1.5% of 200,000 active;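 active = inhibition above about 50% when tested at 10 µM, limit read from the data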
Numbers stand for hits; 0 = inactive; - = not tested or not shown.

SMILES	PPC-1+TRAIL kill	NF-kB expr up	FLuc act counter	APP 5'UTR act	C8 TRAIL sens	FLuc inh counter
O=C(Nc1ccc2c(c1)CCC2)c1ccccc1F	0	8.3	0	183	57	62
O=C(Nc1ccc(N2CCN(C(=O)c3ccccc3)CC2)cc1)c1cc2ccccc2o1	0	0	0	0	52	0
Cc1ccc(/C=N/n2c(-c3cccs3)n[nH]c2=S)cc1	0	4.1	0	0	0	0
O=C(NCc1ccc(F)cc1)c1cc(C2CCCN(C(=O)C3CCCCC3)C2)on1 (centres undefined)	-	-	-	-	0	-
Cc1ccc(/C=C/C(=O)Nc2sc3c(c2C#N)CCCC3)o1	0	0	0	0	0	0
COc1cccc(C(NC(C)=O)c2nc(-c3cccc(O)c3)cs2)c1 (centres undefined)	-	-	-	-	0	-
O=C1OC2(CCCCC2)OC(=O)C1=CNc1ccc2c(c1)OCO2	0	0	0	0	0	0
O=C(NCCC1=CCCCC1)NC1CCCCC1	0	4.46	0	0	0	0
O=C(COC(=O)c1cccs1)c1ccccc1	0	4.6	0	0	0	66
CCc1nc2c(OCC3CCCCC3)cccn2c1N(C=O)Cc1ccc(OC)cc1	-	-	-	-	0	-
Cc1ccc(-c2ccc(CN3C(CC(C)C)C(=O)N(Cc4cn(CC5CCCCC5)nn4)CCS3(=O)=O)cc2)cc1 (centres undefined)	-	-	-	-	0	-
COc1ccc2nc(SCc3cccc(C)c3)nc(C)c2c1	0	3.54	0	0	0	0
CCc1ccc(Nc2ncc3c(n2)CC(C)CC3=O)cc1 (centres undefined)	0	3.5	0	173	0	0
O=C(Nc1ccc2c(c1)OCO2)c1cnn2c(C(F)(F)F)cc(-c3ccco3)nc12	0	0	0	0	0	0
CCCCOc1ccc(C)cc1CN(CCO)CCO	0	0	0	0	0	0
CCOc1cc(NC2CS(=O)(=O)CC2O)c(OCC)cc1NC(=O)c1ccccc1 (centres undefined)	0	0	0	0	51.0	0
CC(C)[C@@H]1O[C@H](CCc2ccccc2)CC2=C1C(=O)OC(C)(C)O2	-	-	-	-	0	-
CC(=O)Nc1ccc(NC(=O)CSc2nnc(-c3ccc4c(c3)OCO4)o2)cc1	-	-	-	-	0	-
COc1ccc2sc(NC(=O)CC(C)C)nc2c1	0	3.46	0	0	0	0
COc1ccc2nc(NC(=O)c3ccccc3F)sc2c1	-	-	-	-	69	-
Nc1nnn(-c2ccccc2)c1-c1ccccc1	-	-	-	-	0	-
Cc1ccc2cc(NC(=O)c3cccc(F)c3)ccc2n1	0	-	-	-	46	-
O=C1C(C=NCCN2CCOCC2)=C(O)c2ccccc21	0	0	0	0	0	0
CCOc1ccc(-c2noc(-c3csc([C@@H]4O[C@H](CO)[C@H](O)[C@H](O)[C@H]4O)n3)n2)cc1	-	-	-	-	0	-
CC(C)(C)S(=O)(=O)/C(C#N)=C/c1cccn1S(=O)(=O)c1ccccc1	-	-	-	-	0	-
SMILES	PPC-1+TRAIL kill	NF-kB expr up	FLuc act counter	APP 5'UTR act	C8 TRAIL sens	FLuc inh counter
COc1ccc(NC(=O)c2ccccn2)cc1	76	3.3	0	0	74	90
COc1ccc2c(c1)nc(N)n2Cc1ccccc1	0	0	0	0	0	0
Cc1ccc(-c2cc3ccccc3nc2N2CCCC2)cc1	0	0	0	0	0	0
CC(=O)Nc1ccc(C(=O)N2CCCCC2c2cc(C(=O)NCc3ccc(F)cc3)no2)cc1 (centres undefined)	-	-	-	-	0	-
CCCc1nc2ccc(Br)cn2c1Cc1cccc(Cl)c1	-	-	-	-	0	-
CCCCCCNC(=O)c1c(O)c2cccc3c2n(c1=O)CCC3	0	0	0	0	0	0
C[C@@H]1COc2cccc(N3CCSCC3)c2S(=O)(=O)N1	-	-	-	-	0	-
CC(C)c1onc(C(=O)N2CCN(c3ccc(F)cc3)CC2)c1[N+](=O)[O-]	-	-	-	-	65	-
Oc1[nH]c2ccccc2c1C=Nc1ccc2c(c1)OCCO2	0	4.38	0	182.8	57.1	76.5
Cc1cc(N2CCOCC2)nc2ccc(NC(=O)CCC(=O)N3CCC(C)CC3)cc12	0	0	0	0	0	0
CN1CCN(Cn2cc(/C=C/C(=O)c3ccccc3)c3ccccc32)CC1	0	13	0	165	0	0
COc1ccccc1N(CC(=O)N/N=C/c1c(O)ccc2ccccc12)S(C)(=O)=O	0	0	0	0	52.0	0
O=C(N/N=C/c1ccc(N2CCOCC2)cc1)c1cccs1	0	0	0	0	0	52
N#C/C(=N\Nc1ccc(F)cc1)C(=N)N1CCCCCC1	-	7.72	0	185.2	0	59.1
CCOC(=O)c1cc(-c2ccc(C)cc2)nc2nc(SC)[nH]c(=O)c12	0	4	0	0	0	0
COc1ccc(C(=O)/C=C2\Sc3ccccc3N2C)cc1	0	7.29	0	195.2	0	71.3
COC(=O)c1ccc(C)c(NS(=O)(=O)c2ccc(OC)cc2)c1	0	4	0	0	0	0
O=C(c1cc(-c2ccc(Cl)cc2)on1)N1CCOCC1	0	5	0	158	0	60
Cc1ccc(C(=O)c2cc([N+](=O)[O-])ccc2N2CCOCC2)cc1	0	0	0	0	0	0
COC(=O)c1ccc2nc(-c3cccc(Cl)c3)c(Cc3ccsc3)n2c1	-	-	-	-	0	-
Cc1nc2ccccn2c1C(=O)Nc1ccc2c(c1)OCCO2	0	0	0	0	0	53.8
O=C(N/N=C/c1ccc(F)cc1)c1ccc(Br)cc1	0	0	0	0	0	0
CN(C)CCOc1cc(Cl)cc(Cl)c1	0	4.2	0	0	0	0
Cc1ccc(N/N=C(\C#N)C(=O)c2ccsc2)cc1	0	-	-	-	0	-
Cc1cc(C(=O)N/N=C/c2cccc([N+](=O)[O-])c2)c(C)o1	0	0	0	0	0	0
SMILES	PPC-1+TRAIL kill	NF-kB expr up	FLuc act counter	APP 5'UTR act	C8 TRAIL sens	FLuc inh counter
Cc1cccc(C)c1NC(=O)C(c1ccc(C#N)cc1)n1c(=O)c(-c2ccco2)nc2ccccc21 (centres undefined)	-	-	-	-	0	-
Cc1ccc(Cc2nc3ccccc3[nH]2)cc1	-	-	-	-	0	-
CC(C)C(=O)Nc1ccc(NC(=O)c2ccccn2)cn1	0	0	0	0	48.3	66.8
COc1ccc2nc(SCc3ccccc3C)nc(C)c2c1	0	0	0	0	0	0
O=[N+]([O-])c1ccc(-[n+]2ccc3ccccc3c2)c([N+](=O)[O-])c1	-	-	-	-	55	-
COc1ccccc1-c1cnc2c(c1)C(=O)N([C@@H](C)CO)C[C@@H](C)[C@H](CN(C)C(=O)c1cccnc1)O2	-	-	-	-	0	-
Oc1ccccc1-c1cc(-c2cccc(F)c2)n[nH]1	0	9.9	0	202.0	0	0
COc1ccc(/C(N)=N/OC(=O)c2ccc(OC)c([N+](=O)[O-])c2)cc1OC	0	0	0	0	64	0
CSc1ccc(C(=O)/C=C/c2ccc(N)cc2)cc1	0	10	0	0	54.5	89.6
Nc1cc(N)cc(C(=O)c2ccccc2)c1	-	-	-	-	0	-
O=C(Nc1cccc(O)c1)c1cc(-c2ccco2)on1	0	0	0	0	0	75.5
CC1(C)CC(=O)C=C(c2ccc(-c3ccc4[nH]ccc4c3)cc2)C1=O	-	-	-	-	70	-
